In PubChem BioAssay AID1019 (Sanford-Burnham Center for Chemical Genomics, 2008):
Hit rate of the full screen: of about 190,000 compounds, fewer than 10 were called active.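 The calls were made as follows: active = over 50% inhibition of intestinal alkaline phosphatase at 20 µM in the single-dose screen; inactive = the rest.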 A selection follows.

What follows are compounds tested on alkaline phosphatase, intestinal [Bos taurus] (assay: bovine intestinal alkaline phosphatase inhibitors, primary screen, selectivity assay for TNAP inhibitor project, biochemical, bovine IAP, CDP-star luminescence (AID 1019)). Conditions: purified bovine IAP, 30 min, at 20 µM, hits give high values.
Method in brief: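 test system = bovine IAP enzyme | medium = DEA buffer 100 mM, pH 9.8, with MgCl2 1.0 mM, ZnCl2 0.02 mM | detection = luminescence | dosing = single compound dose of 20 µM, 2% DMSO final | incubation = 30 min reaction at room temperature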

inhibition, inactive:
Cn1cccc1C(C#N)c1ccccc1C#N (stereo not given) -10.8%
Cc1ccc(NC(=S)N(Cc2ccco2)C(C)c2cccs2)cc1 (stereo not given) 34.5%
NC1=C([N+](=O)[O-])C(c2ccccc2)C2=C(CCCC2=O)O1 (stereo not given) 3.7%
COc1ccccc1Oc1ccc(N/C=C2/CCCC2=O)cc1 20.1%
CC(=O)Nc1nc(N(C)C)nc(N(C)C)n1 4.4%
CC(=O)c1ccc(N=C2SCCCN2C(=O)C2CCCCC2)cc1 24.2%
COc1ccccc1N1CCN(CC(=O)NCCc2ccc(S(N)(=O)=O)cc2)CC1 -0.9%
Oc1ccc(/C=N/Nc2ccc(C(F)(F)F)cn2)cc1O -26.9%
COc1ccc(OC)c(C2C3=C(N=c4s/c(=C\c5cccc(O)c5)c(=O)n42)c2ccccc2CC3)c1 (stereo not given) 0.5%
COc1ccc(NC(=O)C(C)SCc2ccccc2)cc1 (stereo not given) -24.1%
CN(c1ccccc1)S(=O)(=O)c1ccc(Cl)c(C(=O)OCC(=O)N2CCOCC2)c1 0.4%
CC(NCc1nc2ccccc2n1C)C12CC3CC(CC(C3)C1)C2 (stereo not given) 1%
CCN(CC)S(=O)(=O)c1cc([N+](=O)[O-])ccc1N=Nc1c(O)n(C)c2ccccc12 -5.1%
Cc1cccc(CN2CCN(Cc3cnn(-c4ccccc4F)c3)CC2CCO)n1 (stereo not given) -15.4%
O=[N+]([O-])c1ccccc1N/N=C1\CCc2ccccc21 14.9%
CCc1ccc(C(=O)OCC(=O)Nc2cccc(S(=O)(=O)NC3=NCCCCC3)c2)cc1 7.2%
O=C(COC(=O)c1cc(-c2cccs2)nn1-c1ccccc1)Nc1cc([N+](=O)[O-])ccc1Cl -4.8%
Cc1ccc(C2=NN(C(=O)COc3ncnc4ccccc34)C(c3ccco3)C2)cc1 (stereo not given) -8.2%
COC(=O)c1cc(NC(=O)c2cccnc2)ccc1N1CCOCC1 0.2%
COc1ccc(S(=O)(=O)NC(C)C)cc1C(=O)NC1CCCCC1 7.7%
COc1ccccc1NC(=O)C[n+]1ccccc1 5.8%
Cc1cc(/C=C2/SC(=O)N(CC(=O)N3CCCC3)C2=O)ccc1N1CCOCC1 2.3%
COc1ccc(CCNC(=O)Cn2c(=O)n(CC3CCCO3)c(=O)c3ccccc32)cc1OC (stereo not given) -3.9%
N#C/C(=C\C1=C(N2CCOCC2)C(=C\c2ccccc2)/CC1)C(=O)Nc1ccccc1F 5.9%
CC1CN/C(=C\C(=O)c2ccc(Br)cc2)C(=O)N1 (stereo not given) 12.9%
COc1ccc(/C=C(\C#N)C(=O)ONC2=NCCCCC2)cc1 -2%
Cc1ncoc1C(=O)N1CCCC(C(=O)c2ccc3c4c(cccc24)CC3)C1 (stereo not given) 8.3%
COC(=O)c1nc(NC(=O)c2ccc(F)cc2)n[nH]1 8.8%
CC1(C)CC(=O)c2cnc3nc4ccccc4n3c2C1 7.1%
CCOc1c(CNCc2ccc(C(=O)O)cc2)cccc1OC -5.7%
Cc1cc(C(C)(C)C)cc(S(=O)(=O)Nc2ccc(C(=O)O)cc2)c1C -15.7%
Cc1c(NC(=O)CSc2nnnn2-c2ccc(C(=O)O)cc2)c(=O)n(-c2ccccc2)n1C 6%
CC(C)(C)c1cnnn1-c1ccc([N+](=O)[O-])cc1 3.1%
CCCCCCCCCOC1OC(CO)C(O)C(O)C1NC(C)=O (stereo not given) -0.5%
COc1ccc(CCNC(=O)CN(c2ccccc2)S(C)(=O)=O)cc1 -4%
CCCc1nc2c([nH]1)C(c1cccnc1)C(C#N)=C(N)O2 (stereo not given) 8.5%
CC(OC(=O)CCc1nc(=O)c2ccccc2n1C)C(=O)NCc1ccc2c(c1)OCO2 (stereo not given) -9.4%
O=c1[nH]c(=S)[nH]c2[nH]c(=S)[nH]c12 18.7%
CC(C)N(Cc1nc(-c2ccc3c(c2)OCO3)no1)CC1CCC(=O)N1 (stereo not given) 2.1%
O=C(NC1CC1)c1ccc(-c2ccccc2)cc1 -4.4%
O=C(O)CSCC(=O)Nc1ccc(C(F)(F)F)cc1 3.8%
COc1cc(OC)cc(C(=O)NCC(=O)OCc2csc(-c3ccccc3)n2)c1 1.4%
CNc1nccc(-c2ccc(Cl)cc2)c1C#N -1.9%
O=C(c1ccc(C(F)(F)F)cc1)C1CCCN(C(=O)c2csnn2)C1 (stereo not given) 9.5%
CN1C(=O)/C(=C/c2ccco2)SC1=Nc1cccc(C(=O)O)c1 -5.3%
COC(=O)CCC(=O)N1CCCC(CO)(Cc2ccccc2)C1 (stereo not given) 6.2%
CCN(CC)CCN(C(=O)c1cccc([N+](=O)[O-])c1)c1nc2ccc(OC)cc2s1 4.9%
O=C(Nc1ccc([N+](=O)[O-])cc1)C1(c2ccccc2)CCOCC1 9.9%
Cc1noc(C)c1COc1cccc(C(=O)Nc2cccnc2)c1 -7.5%
CC(C)CCNC(=O)c1cccnc1Sc1ccccc1 -6.1%
Brc1ccc(C2CC(c3ccccc3)=Nc3ccccc3N2)cc1 (stereo not given) 7.5%
Cc1ccc(C)c(Cn2nnc3c(=O)[nH]c(C(=O)Nc4ccc(F)cc4)nc32)c1 2.7%
COc1ccccc1CN(C)C(=O)C1(c2ccc(Cl)cc2)CC1 11.2%
COCCNC(=S)Nc1cc(S(=O)(=O)N2CCOCC2)ccc1N1CCCCC1 -0.2%
COc1ccc(S(=O)(=O)N2CCN(C(=O)c3cc(C)oc3C)CC2)cc1 4.3%
Cc1ccc(NC(=O)c2oc3ccccc3c2C)c([N+](=O)[O-])c1 21.2%
Clc1ccc(-c2cc(C3CCNCC3)[nH]n2)c(Cl)c1 1%
COc1cccc(NC(=O)C(Sc2nnnn2C)c2ccccc2)c1 (stereo not given) -2.3%
CCC1SC(CC)C(=O)N(CC(=O)NC2CCCCC2)C1=O (stereo not given) 11.7%
O=C(CCc1[nH]c2ccccc2c1Sc1ccccc1)N(CCO)CCO 14.8%
Cc1ccc(S(=O)(=O)N(Cc2ccc(Cl)cc2)c2ccccc2C(=O)NCc2cccnc2)cc1 15.3%
O=C(C/C(=N\NC(=O)c1ccccc1Br)C(F)(F)F)c1cccs1 5.9%
Cc1ccc(C(=O)N2CCN(S(=O)(=O)N3CCOCC3)CC2)cc1 9%
CCc1cccc(C)c1NC(=O)COC(=O)Cc1ccsc1 -0.9%
O=C(CSc1nncs1)NC1CCCc2ccccc21 (stereo not given) -2.1%
Cc1ccc2nc(C)cc(N/N=C/c3ccc(F)cc3)c2c1 0.2%
O=C(COC(=O)Cn1cnc2ccccc2c1=O)NCC12CC3CC(CC(C3)C1)C2 12.5%
O=C1CCC(CCC(=O)N2CCCC(C(=O)c3ccc(Cl)cc3)C2)=NN1 (stereo not given) -3%
CCC(C)CN1CCC(CO)(Cc2ccccc2Cl)CC1 (stereo not given) -18.6%
COc1ccc(N2C(=O)C(Cc3ccccc3)NC2=S)cc1 (stereo not given) -2.9%
COc1ccc(-n2cnnc2SCC(=O)Nc2cccc([N+](=O)[O-])c2)cc1 8.1%
Cc1nc2scc(-c3cccs3)c2c(=O)n1N -37.2%
CCN(CC(=O)Nc1ccc(Cl)c(S(=O)(=O)N(C)C)c1)Cc1nc2ccccc2c(=O)[nH]1 -108%
COc1cc(C(=O)Nc2cc(C(F)(F)F)ccc2-n2cncn2)cc(OC)c1OC -1.7%
NS(=O)(=O)c1ccc(CCNC(=O)c2ccc(Cl)cc2[N+](=O)[O-])cc1 -14.5%
Cc1nc2ccccn2c1C(=O)NN=C1CCN(C)CC1 -6.8%
CC(=O)NNC1=Nc2ccccc2N(C)C(C)C1 (stereo not given) 26.5%
Clc1ccc(N/N=C/c2cccs2)nn1 -1.4%
Cc1cccc(CSc2ccc(-c3cccs3)nn2)c1 14.5%
COC(=O)c1c(NC(=O)c2c(Cl)cnn2C)sc(C)c1C 0.9%
O=C(NCc1cccs1)c1cc(-c2ccccn2)nc2ccc(Br)cc12 -9.8%
CC1CCN(C(=O)c2ccc(S(=O)(=O)Cc3cc(F)ccc3F)c([N+](=O)[O-])c2)CC1 18.6%
COc1ccc(CCN=C2SCC(=O)N2Cc2ccccc2)cc1OC 3.1%
COc1ccc(C(=O)NNC(=O)c2cc(C)[nH]n2)cc1 -38.6%
CCN(CC)CCN(C(=O)c1ccc(N2C(=O)CCC2=O)cc1)c1nc2cc3c(cc2s1)OCO3 -11.6%
CC(=O)Nc1ccc(C(=O)OCC(=O)Nc2ccc([N+](=O)[O-])cc2C(F)(F)F)cc1 34.7%
Cn1cc(CN2CCCCC2c2ccccn2)c(-c2ccc3c(c2)OCCO3)n1 (stereo not given) 6.3%
COc1ccc(C(=O)Nc2ccc(N3CCC(C)CC3)cc2)cc1Br -10.7%
O=C(CSc1ccccc1)Nc1cc(Cl)ccc1Oc1ccccc1 6.2%
N/C(Cc1ccc([N+](=O)[O-])cc1)=N\OC(=O)C1CCCCC1 -0.5%
CCCCS(=O)c1snnc1C (stereo not given) -11.4%
C[C@@H]1NC(=O)c2cc([N+](=O)[O-])cc(F)c2NCCC[C@@H](C(N)=O)NC(=O)[C@H](CC(N)=O)NC1=O 38.7%
CCN(CC)C(=O)Oc1ccc(OC(=O)N(CC)CC)cc1 -10.3%
CC(=O)NCC(=O)N(Cc1ccco1)C1(C(=O)NC2CCCC2)CCCCC1 3.8%
CCOC(=O)c1c(CN(C)C)n(-c2ccccc2)c2cc(Br)c(O)cc12 -6.7%
